Laboratory results as given in ChEMBL document CHEMBL3872218, “Synthesis and T-type calcium channel-blocking effects of aryl(1,5-disubstituted-pyrazol-3-yl)methyl sulfonamides for neuropathic pain treatment” (Eur J Med Chem, 2016).

Tests used:
[1] = test system: Rattus norvegicus; experiment: Antineuropathic pain activity in rat spinal nerve ligation model assessed as effect on mechanical allodynia by measuring frequency of paw withdrawal at 100 mg/kg, po measured at 5 hrs relative to control; type: functional
Procedure, shortened: (§1)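 Spinal nerve ligation rats tested 2 weeks after nerve surgery, 100 mg/kg oral, n = 4 per group. Behaviour re-tested at 1, 3 and 5 h after dosing. Mechanical allodynia: von Frey filament applied five times, every 3–4 s, to the hind paw on a wire mesh floor. Cold allodynia: acetone applied to the plantar hind paw on a metal mesh floor.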

[2] = test system: Rattus norvegicus; experiment: Antineuropathic pain activity in rat spinal nerve ligation model assessed as effect on cold allodynia by measuring frequency of paw withdrawal at 100 mg/kg, po measured at 1 hr relative to gabapentin; type: functional; procedure, shortened: as §1
[3] = test system: Rattus norvegicus; experiment: Antineuropathic pain activity in rat spinal nerve ligation model assessed as effect on mechanical allodynia by measuring frequency of paw withdrawal at 100 mg/kg, po measured at 5 hrs relative to gabapentin; type: functional; procedure, shortened: as §1
[4] = test system: Rattus norvegicus; experiment: Antineuropathic pain activity in rat spinal nerve ligation model assessed as effect on mechanical allodynia by measuring frequency of paw withdrawal at 100 mg/kg, po measured at 1 hr relative to control; type: functional; procedure, shortened: as §1
[5] = test system: Rattus norvegicus; experiment: Antineuropathic pain activity in rat spinal nerve ligation model assessed as effect on cold allodynia by measuring frequency of paw withdrawal at 100 mg/kg, po measured at 3 hrs relative to gabapentin; type: functional; procedure, shortened: as §1
[6] = test system: Rattus norvegicus; experiment: Antineuropathic pain activity in rat spinal nerve ligation model assessed as effect on cold allodynia by measuring frequency of paw withdrawal at 100 mg/kg, po measured at 1 hr relative to control; type: functional; procedure, shortened: as §1
[7] = test system: Rattus norvegicus; experiment: Antineuropathic pain activity in rat spinal nerve ligation model assessed as effect on mechanical allodynia by measuring frequency of paw withdrawal at 100 mg/kg, po measured at 3 hrs relative to gabapentin; type: functional; procedure, shortened: as §1
[8] = test system: Rattus norvegicus; experiment: Antineuropathic pain activity in rat spinal nerve ligation model assessed as effect on cold allodynia by measuring frequency of paw withdrawal at 100 mg/kg, po measured at 3 hrs relative to control; type: functional; procedure, shortened: as §1
[9] = test system: Rattus norvegicus; experiment: Antineuropathic pain activity in rat spinal nerve ligation model assessed as effect on cold allodynia by measuring frequency of paw withdrawal at 100 mg/kg, po measured at 5 hrs relative to control; type: functional; procedure, shortened: as §1
[10] = test system: Rattus norvegicus; experiment: Antineuropathic pain activity in rat spinal nerve ligation model assessed as effect on mechanical allodynia by measuring frequency of paw withdrawal at 100 mg/kg, po measured at 1 hr relative to gabapentin; type: functional; procedure, shortened: as §1
[11] = test system: Rattus norvegicus; experiment: Antineuropathic pain activity in rat spinal nerve ligation model assessed as effect on cold allodynia by measuring frequency of paw withdrawal at 100 mg/kg, po measured at 5 hrs relative to gabapentin; type: functional; procedure, shortened: as §1
[12] = test system: Rattus norvegicus; experiment: Antineuropathic pain activity in rat spinal nerve ligation model assessed as effect on mechanical allodynia by measuring frequency of paw withdrawal at 100 mg/kg, po measured at 3 hrs relative to control; type: functional; procedure, shortened: as §1
[13] = target: T1, Voltage-dependent T-type calcium channel subunit alpha-1G (Homo sapiens, UniProt O43497); experiment: Inhibition of Cav3.1 alpha1G (unknown origin) expressed in HEK293 cells assessed as decrease in KCl-induced depolarization mediated intracellular Ca2+ level at 10 uM by fluo3/AM based high throughput screening assay relative to control; type: cell-based
T1 sequence (O43497 whole entry): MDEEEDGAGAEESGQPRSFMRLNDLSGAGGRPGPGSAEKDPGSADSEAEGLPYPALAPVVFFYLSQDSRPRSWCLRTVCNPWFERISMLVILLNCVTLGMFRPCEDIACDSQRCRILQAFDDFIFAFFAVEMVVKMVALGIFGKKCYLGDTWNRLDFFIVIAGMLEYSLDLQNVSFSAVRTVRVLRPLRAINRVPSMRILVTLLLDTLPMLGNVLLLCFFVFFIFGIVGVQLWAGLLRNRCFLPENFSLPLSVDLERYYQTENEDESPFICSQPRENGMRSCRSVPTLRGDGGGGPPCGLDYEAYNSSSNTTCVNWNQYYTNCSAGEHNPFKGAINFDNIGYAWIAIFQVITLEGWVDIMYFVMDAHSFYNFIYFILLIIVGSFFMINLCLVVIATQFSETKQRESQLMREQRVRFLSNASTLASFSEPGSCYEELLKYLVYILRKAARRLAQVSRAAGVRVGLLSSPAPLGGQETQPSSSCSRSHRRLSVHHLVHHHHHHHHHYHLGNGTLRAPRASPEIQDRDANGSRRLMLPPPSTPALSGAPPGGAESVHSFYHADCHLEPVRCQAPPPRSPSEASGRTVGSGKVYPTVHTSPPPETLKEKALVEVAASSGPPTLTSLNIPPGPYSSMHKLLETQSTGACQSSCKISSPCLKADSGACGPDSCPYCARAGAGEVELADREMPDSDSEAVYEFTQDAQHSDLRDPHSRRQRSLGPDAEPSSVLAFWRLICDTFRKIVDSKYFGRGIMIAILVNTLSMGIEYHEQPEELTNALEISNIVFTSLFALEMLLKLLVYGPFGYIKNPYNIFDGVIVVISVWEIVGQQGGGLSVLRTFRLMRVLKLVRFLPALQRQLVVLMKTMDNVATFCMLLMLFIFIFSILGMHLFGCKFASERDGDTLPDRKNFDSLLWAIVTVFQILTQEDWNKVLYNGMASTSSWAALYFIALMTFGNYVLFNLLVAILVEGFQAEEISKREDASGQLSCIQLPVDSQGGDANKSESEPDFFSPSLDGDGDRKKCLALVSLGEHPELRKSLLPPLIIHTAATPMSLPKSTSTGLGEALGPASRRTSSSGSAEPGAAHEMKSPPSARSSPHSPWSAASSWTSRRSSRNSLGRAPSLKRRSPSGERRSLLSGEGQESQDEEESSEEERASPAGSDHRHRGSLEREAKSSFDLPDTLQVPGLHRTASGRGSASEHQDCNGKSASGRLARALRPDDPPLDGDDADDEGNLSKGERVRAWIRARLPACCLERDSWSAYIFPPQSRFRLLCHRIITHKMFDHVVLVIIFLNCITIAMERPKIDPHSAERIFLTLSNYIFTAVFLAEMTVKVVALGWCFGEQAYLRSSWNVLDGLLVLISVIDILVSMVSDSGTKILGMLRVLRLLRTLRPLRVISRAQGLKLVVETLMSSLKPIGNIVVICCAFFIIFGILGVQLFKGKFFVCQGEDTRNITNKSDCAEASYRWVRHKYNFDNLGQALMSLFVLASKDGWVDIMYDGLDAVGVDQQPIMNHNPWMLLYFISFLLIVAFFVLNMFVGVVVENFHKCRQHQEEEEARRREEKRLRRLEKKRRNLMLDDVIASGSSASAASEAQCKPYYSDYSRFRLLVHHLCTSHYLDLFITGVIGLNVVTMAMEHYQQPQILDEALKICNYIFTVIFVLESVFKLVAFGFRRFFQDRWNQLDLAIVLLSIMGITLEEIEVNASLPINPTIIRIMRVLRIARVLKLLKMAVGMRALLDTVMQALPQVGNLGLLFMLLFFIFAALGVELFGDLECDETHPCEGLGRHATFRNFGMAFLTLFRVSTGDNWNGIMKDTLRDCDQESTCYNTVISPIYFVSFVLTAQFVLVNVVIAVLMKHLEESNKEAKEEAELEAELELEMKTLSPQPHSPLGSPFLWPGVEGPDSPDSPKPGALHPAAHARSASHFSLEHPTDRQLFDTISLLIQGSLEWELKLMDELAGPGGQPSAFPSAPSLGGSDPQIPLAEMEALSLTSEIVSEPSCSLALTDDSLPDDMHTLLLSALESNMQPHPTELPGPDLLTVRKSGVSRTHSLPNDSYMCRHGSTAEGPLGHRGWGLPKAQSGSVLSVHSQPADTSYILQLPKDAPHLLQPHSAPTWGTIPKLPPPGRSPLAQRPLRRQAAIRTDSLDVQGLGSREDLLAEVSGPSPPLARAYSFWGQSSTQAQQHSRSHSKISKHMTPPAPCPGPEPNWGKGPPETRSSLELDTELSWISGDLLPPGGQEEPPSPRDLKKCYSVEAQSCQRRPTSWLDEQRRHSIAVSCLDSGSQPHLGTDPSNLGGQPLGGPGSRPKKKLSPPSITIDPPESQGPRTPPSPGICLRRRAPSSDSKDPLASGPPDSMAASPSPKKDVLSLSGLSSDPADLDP
Procedure, shortened: (§2)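 HEK293 cells stably expressing Cav3.1 or Cav3.2 plated at 4 × 10⁴ cells/well and used the next day. Loaded 60 min at room temperature with […] fluo3/AM plus 0.001% Pluronic F-127 in HEPES-buffered saline (1.8 mM CaCl₂, pH 7.4). Ca²⁺ fluorescence read on FDSS6000 as % inhibition, compound at […].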

[14] = target: T2, Voltage-dependent T-type calcium channel subunit alpha-1H (Homo sapiens, UniProt O95180); experiment: Inhibition of Cav3.2 alpha1H (unknown origin) expressed in HEK293 cells assessed as decrease in KCl-induced depolarization mediated intracellular Ca2+ level at 10 uM by fluo3/AM based high throughput screening assay relative to control; type: cell-based; procedure, shortened: as §2
T2 sequence (O95180 whole entry): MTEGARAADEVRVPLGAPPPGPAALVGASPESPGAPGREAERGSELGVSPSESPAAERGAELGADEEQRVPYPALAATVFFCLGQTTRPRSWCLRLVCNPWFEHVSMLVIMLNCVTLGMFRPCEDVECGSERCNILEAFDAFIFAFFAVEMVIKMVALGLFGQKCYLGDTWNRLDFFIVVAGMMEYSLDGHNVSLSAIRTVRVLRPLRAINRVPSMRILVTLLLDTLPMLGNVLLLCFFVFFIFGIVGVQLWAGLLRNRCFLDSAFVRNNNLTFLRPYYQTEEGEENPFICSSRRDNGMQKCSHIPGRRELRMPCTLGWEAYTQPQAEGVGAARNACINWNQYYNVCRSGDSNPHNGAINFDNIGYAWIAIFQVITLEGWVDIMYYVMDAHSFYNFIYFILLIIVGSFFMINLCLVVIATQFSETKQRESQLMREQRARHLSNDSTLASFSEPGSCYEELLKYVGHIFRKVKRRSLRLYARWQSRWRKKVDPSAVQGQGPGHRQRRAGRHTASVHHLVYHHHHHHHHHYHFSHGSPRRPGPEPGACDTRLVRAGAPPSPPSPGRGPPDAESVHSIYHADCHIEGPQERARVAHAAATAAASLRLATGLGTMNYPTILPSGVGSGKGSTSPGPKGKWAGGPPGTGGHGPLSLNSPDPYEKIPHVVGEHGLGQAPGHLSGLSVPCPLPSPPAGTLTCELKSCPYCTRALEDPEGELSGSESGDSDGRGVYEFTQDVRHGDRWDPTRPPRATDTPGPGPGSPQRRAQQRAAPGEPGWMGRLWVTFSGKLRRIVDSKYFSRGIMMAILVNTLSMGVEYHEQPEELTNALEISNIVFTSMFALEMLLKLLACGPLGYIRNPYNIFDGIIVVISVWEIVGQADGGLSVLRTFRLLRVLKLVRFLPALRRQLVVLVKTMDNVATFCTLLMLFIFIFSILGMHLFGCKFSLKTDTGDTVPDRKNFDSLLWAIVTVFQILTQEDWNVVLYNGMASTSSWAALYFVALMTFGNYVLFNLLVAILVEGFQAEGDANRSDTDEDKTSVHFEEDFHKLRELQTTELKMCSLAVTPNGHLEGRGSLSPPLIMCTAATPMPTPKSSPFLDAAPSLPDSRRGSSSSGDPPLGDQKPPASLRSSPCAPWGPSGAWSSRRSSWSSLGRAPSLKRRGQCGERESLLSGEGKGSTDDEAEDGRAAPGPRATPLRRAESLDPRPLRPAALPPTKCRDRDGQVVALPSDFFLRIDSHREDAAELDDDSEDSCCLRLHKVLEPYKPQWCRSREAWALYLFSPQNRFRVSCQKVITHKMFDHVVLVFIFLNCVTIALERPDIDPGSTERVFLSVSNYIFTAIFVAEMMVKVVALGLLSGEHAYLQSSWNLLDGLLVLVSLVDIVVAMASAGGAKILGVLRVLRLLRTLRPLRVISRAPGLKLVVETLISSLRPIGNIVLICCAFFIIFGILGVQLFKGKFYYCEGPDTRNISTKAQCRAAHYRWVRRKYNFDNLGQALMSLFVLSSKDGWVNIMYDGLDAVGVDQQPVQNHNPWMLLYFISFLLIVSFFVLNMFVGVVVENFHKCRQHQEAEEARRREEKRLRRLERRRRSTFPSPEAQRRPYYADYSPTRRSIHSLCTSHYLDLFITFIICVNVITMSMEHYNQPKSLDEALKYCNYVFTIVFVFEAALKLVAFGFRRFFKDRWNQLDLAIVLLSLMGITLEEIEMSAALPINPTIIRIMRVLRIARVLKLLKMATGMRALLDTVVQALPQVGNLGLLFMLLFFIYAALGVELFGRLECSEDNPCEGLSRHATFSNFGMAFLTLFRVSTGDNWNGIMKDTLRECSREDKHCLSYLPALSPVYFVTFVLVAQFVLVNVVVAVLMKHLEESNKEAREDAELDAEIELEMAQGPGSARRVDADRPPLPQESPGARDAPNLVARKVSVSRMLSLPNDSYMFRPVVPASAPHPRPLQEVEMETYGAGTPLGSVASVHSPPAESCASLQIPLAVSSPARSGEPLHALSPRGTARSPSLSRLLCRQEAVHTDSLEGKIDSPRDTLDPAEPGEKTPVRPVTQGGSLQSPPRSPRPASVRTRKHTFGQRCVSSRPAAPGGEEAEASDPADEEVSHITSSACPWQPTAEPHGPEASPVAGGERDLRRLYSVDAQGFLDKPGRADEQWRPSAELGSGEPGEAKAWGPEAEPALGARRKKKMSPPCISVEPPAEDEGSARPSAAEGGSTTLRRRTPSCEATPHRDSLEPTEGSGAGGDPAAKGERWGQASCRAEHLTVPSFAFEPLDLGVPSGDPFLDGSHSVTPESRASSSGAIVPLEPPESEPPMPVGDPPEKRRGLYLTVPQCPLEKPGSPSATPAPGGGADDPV

[15] = target: T2, Voltage-dependent T-type calcium channel subunit alpha-1H; experiment: Inhibition of Cav3.2 alpha1H (unknown origin) expressed in HEK293 cells by whole-cell patch clamp method; type: cell-based
Procedure, shortened: (§3)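 Whole-cell patch clamp on HEK293 cells expressing Cav3.1 or Cav3.2. T-type currents evoked every 15 s by a 50-ms step from −100 mV to −30 mV. External solution (mM): 140 NaCl, 2 CaCl₂, 10 HEPES, 10 glucose, pH 7.4.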

[16] = target: Voltage-gated inwardly rectifying potassium channel KCNH2 (Homo sapiens, UniProt Q12809); experiment: Inhibition of human ERG expressed in CHOK1 cells by whole-cell patch clamp method; type: cell-based, CHO-K1
[17] = test system: Rattus norvegicus; experiment: Poteny index, ratio of test compound to gabapentin antineuropathic pain activity in rat spinal nerve ligation model assessed as effect on mechanical allodynia by measuring frequency of paw withdrawal at 100 mg, po measured after 1 hr; type: functional
[18] = organism: Homo sapiens; experiment: Inhibition of N-type Ca2+ channel (unknown origin) at 10 uM by whole-cell patch clamp method relative to control
[19] = target: T3, CYP1A2 (Homo sapiens, UniProt P05177); experiment: Inhibition of human CYP1A2 assessed as remaining activity at 10 uM using vivid CYP450 substrate measured after 15 mins by fluorescence assay relative to alpha-naphthoflavon; type: ADME; details: probe vivid CYP450 substrate, read-out: Activity
T3 sequence (P05177 whole entry): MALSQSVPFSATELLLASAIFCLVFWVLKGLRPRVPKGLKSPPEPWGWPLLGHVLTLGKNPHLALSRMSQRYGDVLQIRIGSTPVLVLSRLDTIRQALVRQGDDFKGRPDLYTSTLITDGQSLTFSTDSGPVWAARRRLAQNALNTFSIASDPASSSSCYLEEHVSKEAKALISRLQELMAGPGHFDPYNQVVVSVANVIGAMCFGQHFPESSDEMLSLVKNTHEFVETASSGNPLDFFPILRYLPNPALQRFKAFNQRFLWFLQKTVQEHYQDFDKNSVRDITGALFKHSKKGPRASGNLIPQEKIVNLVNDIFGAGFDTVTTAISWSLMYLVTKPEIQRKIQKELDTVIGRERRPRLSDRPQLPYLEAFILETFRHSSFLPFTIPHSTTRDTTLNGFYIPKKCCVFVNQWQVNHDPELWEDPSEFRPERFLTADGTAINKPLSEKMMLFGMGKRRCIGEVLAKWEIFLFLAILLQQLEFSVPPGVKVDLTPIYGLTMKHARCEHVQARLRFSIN
Procedure, shortened: (§4)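 Vivid fluorescence CYP assay: test compound at […] in water, mixed with BACULOSOMES master pre-mix and regeneration system, preincubated 15 min at 37 °C. Reaction started with Vivid substrate and NADPH. Remaining activity read by fluorescence as % of control, triplicate, mean ± SD. Isoform-specific reference inhibitors: α-naphthoflavone (1A2), sulfaphenazole (2C9), quinidine (2D6), ketoconazole (3A4).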

[20] = target: CYP2C9 (Homo sapiens, UniProt P11712); experiment: Inhibition of human CYP2C9 assessed as remaining activity at 10 uM using vivid CYP450 substrate measured after 15 mins by fluorescence assay relative to sulfaphenazol; type: ADME; details: probe vivid CYP450 substrate, read-out: Activity; procedure, shortened: as §4
[21] = target: CYP2D6 (Homo sapiens, UniProt P10635); experiment: Inhibition of human CYP2D6 assessed as remaining activity at 10 uM using vivid CYP450 substrate measured after 15 mins by fluorescence assay relative to quinidine; type: ADME; details: probe vivid CYP450 substrate, read-out: Activity; procedure, shortened: as §4
[22] = target: CYP3A4 (Homo sapiens, UniProt P08684); experiment: Inhibition of human CYP3A4 assessed as remaining activity at 10 uM using vivid CYP450 substrate measured after 15 mins by fluorescence assay relative to ketoconazole; type: ADME; details: probe vivid CYP450 substrate, read-out: Activity; procedure, shortened: as §4
[23] = target: T1, Voltage-dependent T-type calcium channel subunit alpha-1G; experiment: Inhibition of Cav3.1 alpha1G (unknown origin) expressed in HEK293 cells by whole-cell patch clamp method; type: cell-based; procedure, shortened: as §3
[24] = test system: Rattus norvegicus; experiment: Poteny index, ratio of test compound to mibefradil antineuropathic pain activity in rat spinal nerve ligation model assessed as effect on mechanical allodynia by measuring frequency of paw withdrawal at 100 mg, po measured after 1 hr; type: functional
[25] = Metabolic stability in human liver microsomes assessed as compound remaining at 1 uM in presence of NADPH as cofactor by LC-MS/MS method; type: ADME; details: read-out: Stability
Procedure, shortened: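 Pooled mixed-gender human liver microsomes incubated with compound at 37 °C with NADPH as cofactor. Result given as % parent compound remaining.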

| SMILES | MPE [1] [%] | MPE [4] [%] | MPE [6] [%] | MPE [8] [%] | MPE [9] [%] | MPE [12] [%] | inhibition [13] [%] | inhibition [14] [%] | further results |
| --- | --- | --- | --- | --- | --- | --- | --- | --- | --- |
| COCC(=O)O[C@]1(CCN(C)CCCc2nc3ccccc3[nH]2)CCc2cc(F)ccc2[C@@H]1C(C)C [MIBEFRADIL] | 41.76 | 17.29 | 25.25 | 34.77 | 63.33 | 41.44 | – | – | MPE [2]: 57.37%; MPE [3]: 92.23%; MPE [5]: 43.19%; MPE [7]: 72.78%; MPE [10]: 156.75%; MPE [11]: 145.05% |
| CC(C)Cc1cc(CNS(=O)(=O)c2ccc(C(C)(C)C)cc2)nn1-c1ccccc1 | – | – | – | – | – | – | 46.9 | 33.4 | – |
| CC(C)Cc1cc(CNS(=O)(=O)c2cccc3ccccc23)nn1-c1ccccc1 | – | – | – | – | – | – | 24.3 | 25.2 | – |
| NCC1(CC(=O)O)CCCCC1 [GABAPENTIN] | 45.28 | 11.03 | 44.01 | 80.51 | 43.66 | 56.94 | – | – | – |
| CC(C)(C)n1nc(CNS(=O)(=O)c2ccccc2)cc1-c1ccccc1 | – | – | – | – | – | – | 55.5 | 10.4 | – |
| CC(C)Cc1cc(CNS(=O)(=O)c2ccccc2)nn1-c1ccccc1 | 30.91 | 45.95 | 103.9 | 81.73 | 74.17 | 36.45 | 61.4 | 63.9 | MPE [2]: 236.08%; MPE [3]: 68.26%; IC50 [15]: 5.8 µM; MPE [5]: 101.52%; IC50 [16]: 21 µM; Ratio [17]: 3; inhibition [18]: 38.2%; MPE [7]: 64.01%; activity at 0.25 h, 10 µM [19]: 36.6%; activity at 0.25 h, 10 µM [20]: 38.4%; activity at 0.25 h, 10 µM [21]: 208%; activity at 0.25 h, 10 µM [22]: 69.6%; IC50 [23]: 5.65 µM; Ratio [24]: 3; remaining at 1 µM [25]: 13.9%; MPE [10]: 416.59%; MPE [11]: 169.88% |
| CC(C)(C)n1nc(CNS(=O)(=O)c2ccccc2)cc1-c1cccc(F)c1 | – | – | – | – | – | – | 51.5 | 53.5 | – |
| CC(C)Cc1cc(CNS(=O)(=O)c2c(F)cccc2F)nn1-c1ccccc1 | – | – | – | – | – | – | 45.1 | 69.3 | – |
| CC(C)Cc1cc(CNS(=O)(=O)c2cccc(I)c2)nn1-c1ccccc1 | – | – | – | – | – | – | 46.4 | 44.9 | – |
| CC(C)Cc1cc(CNS(=O)(=O)c2cccc(Cl)c2)nn1-c1ccccc1 | – | – | – | – | – | – | 57.6 | 55.7 | – |
